This is an account of results in ChEMBL document CHEMBL1153536, “5-lipoxygenase-activating protein inhibitors: development of 3-[3-tert-butylsulfanyl-1-[4-(6-methoxy-pyridin-3-yl)-benzyl]-5-(pyridin-2-ylmethoxy)-1H-indol-2-yl]-2,2-dimethyl-propionic acid (AM103)” (J Med Chem, 2009).

The source made the active and inactive calls. No cut-off for these calls is given here.

The nature of data set [1]: Clearance in Sprague-Dawley rat 10 mg/kg, po. Details: dose 10 mg/kg, route oral. As to conditions: in vivo. It counts as ADME, organism-based. A digest of the protocol: (§1)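 Male rats fasted overnight, 2 or 3 per route. Dosing was 2 mg/kg i.v. as a jugular bolus in PEG400/ethanol/water (40/10/50) and 10 mg/kg p.o. by gavage in 0.5% methylcellulose. Jugular cannula blood was sampled up to 24 h (8-9 samples). Plasma was acetonitrile-precipitated with buspirone internal standard and quantified by LC-MS/MS, positive ESI MRM, calibration […], LLOQ 1-5 ng/mL.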

The target of another data set is CYP3A4 (Homo sapiens, UniProt P08684). Briefly: Inhibition of CYP3A4 at 10 uM. The class given is ADME.
Chain of CYP3A4 (P08684 whole entry): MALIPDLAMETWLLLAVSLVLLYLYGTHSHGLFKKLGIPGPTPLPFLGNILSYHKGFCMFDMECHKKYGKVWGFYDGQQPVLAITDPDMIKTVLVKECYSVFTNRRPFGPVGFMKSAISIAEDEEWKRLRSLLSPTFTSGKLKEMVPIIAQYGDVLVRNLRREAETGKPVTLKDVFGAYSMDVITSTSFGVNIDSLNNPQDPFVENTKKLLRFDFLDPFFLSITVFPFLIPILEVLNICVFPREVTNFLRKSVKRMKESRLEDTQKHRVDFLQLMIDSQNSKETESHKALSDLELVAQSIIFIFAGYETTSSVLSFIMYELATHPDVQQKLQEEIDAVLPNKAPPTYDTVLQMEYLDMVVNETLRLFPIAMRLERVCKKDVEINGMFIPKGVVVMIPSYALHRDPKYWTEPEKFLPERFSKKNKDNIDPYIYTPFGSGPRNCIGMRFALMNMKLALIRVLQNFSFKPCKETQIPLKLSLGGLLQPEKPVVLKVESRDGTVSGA
For a further data set, the system named is Blood. Briefly: Inhibition of calcium ionophore A-23187-stimulated LTB4 production in human whole blood by ELISA. It counts as functional, tissue-based. The procedure, abridged: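 Heparinized human whole blood preincubated 15 min at 37 °C with compound in DMSO. Stimulated 30 min at 37 °C with A23187 (2 μL of 1.5 mM into 150 μL). Plasma LTB4 measured by ELISA at 1:100 dilution; IC50 by nonlinear regression. A single value is one assay averaging two donors.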
On the technique in general: In an ELISA, binding on a coated surface is turned into a signal by an enzyme label.

Data set [2] can be described thus: Cmax in Sprague-Dawley rat after 10 mg/kg oral dose. It counts as ADME, organism-based. Details: dose 10 mg/kg, route oral. Conditions: in vivo. The procedure, abridged: as §1
The nature of data set [3]: (§2) Bioavailability in Sprague-Dawley rat at 2 mg/kg, iv and 10 mg/kg, po. It counts as ADME, organism-based. As to conditions: Sprague-Dawley, in vivo. The procedure, abridged:
as §1

Data set [4] is described as follows: AUC in Sprague-Dawley rat at 10 mg/kg, po. The class given is ADME, organism-based. Details: dose 10 mg/kg, route oral. Conditions: plasma. The procedure, abridged: as §1
The next data set concerns the target Cytochrome P450 2D6 (Homo sapiens, UniProt P10635). Briefly: Inhibition of CYP2D6. The class given is ADME.
Data set [5] in a line: Inhibition of calcium ionophore A-23187-stimulated LTB4 production in human leukocytes by ELISA. As to conditions: Leukocyte. The class given is functional, cell-based. The procedure, abridged: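 Dextran-sedimented, hypotonically lysed human leukocytes at 1.25 × 10^5 cells/mL, preincubated 5 min at 37 °C with compound in DMSO. Stimulated 5 min at 37 °C with A23187 (5 μL of 0.5 mM into 250 μL). Supernatant LTB4 measured by ELISA at 1:4 dilution; IC50 by nonlinear regression of % inhibition vs log concentration.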

The target in data set [6] is T1, Arachidonate 5-lipoxygenase-activating protein (Homo sapiens, UniProt P20292).
T1 sequence (P20292 whole entry): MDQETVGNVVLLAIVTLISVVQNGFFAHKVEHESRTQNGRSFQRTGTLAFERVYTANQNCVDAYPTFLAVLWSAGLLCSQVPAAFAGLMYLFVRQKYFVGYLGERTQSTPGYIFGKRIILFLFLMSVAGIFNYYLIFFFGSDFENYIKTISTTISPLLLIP
Briefly: Displacement of [3H]3-[5-(pyrid-2-ylmethoxy)-3-tert-butylthio-1-benzyl-indol-2-yl]-2,2-dimethylpropionic acid from FLAP in human polymorphonuclear cell membrane. A general note: Displacement assays read how much labelled ligand stays bound in the presence of the test substance.

Data set [7] relates to Rattus norvegicus. Briefly: Volume of distribution at steady state in Sprague-Dawley rat at 10 mg/kg, po. It counts as ADME, organism-based. Details: dose 10 mg/kg, route oral. As to conditions: in vivo. The procedure, abridged: as §1
Another data set concerns the target Cytochrome P450 2C9 (Homo sapiens, UniProt P11712). Put plainly: Inhibition of CYP2C9. The class given is ADME.
Data set [8] is described as follows: Half life in Sprague-Dawley rat at 10 mg/kg, po. Set-up: dose 10 mg/kg, route oral. The class given is ADME, organism-based. Conditions: in vivo. The procedure, abridged: as §1
The target in another data set is P2Y purinoceptor 12 (Homo sapiens, UniProt Q9H244). Put plainly: Agonist activity at human P2Y12 receptor. It counts as functional.
Chain of P2Y purinoceptor 12 (Q9H244 whole entry): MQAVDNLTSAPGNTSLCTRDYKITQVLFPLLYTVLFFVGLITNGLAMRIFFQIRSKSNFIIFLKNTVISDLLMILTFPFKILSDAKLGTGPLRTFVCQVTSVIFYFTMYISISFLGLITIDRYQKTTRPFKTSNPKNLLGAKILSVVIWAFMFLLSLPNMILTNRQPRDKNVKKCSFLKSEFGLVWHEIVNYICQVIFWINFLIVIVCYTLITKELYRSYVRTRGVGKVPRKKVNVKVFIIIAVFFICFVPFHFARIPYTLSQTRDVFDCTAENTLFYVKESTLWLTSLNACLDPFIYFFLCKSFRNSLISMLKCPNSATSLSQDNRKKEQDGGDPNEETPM
Data set [9] deals with Mus musculus. Briefly: Antiasthamatic activity against ovalbumin-induced airway lung inflammation in BALB/c mouse bronchoalveolar lavage model assessed as inhibition of increase in IL5 level at 10 mg/kg, po every 6 hrs administered 2 hrs prior to ovalbumin-challenge after 24 hrs. It counts as functional, organism-based. Details: dose 10 mg/kg. The procedure, abridged:
(§3)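 Female BALB/c mice (20-25 g) were sensitized i.p. with OVA 100 μg/alum on days 0 and 14, then given intranasal OVA 50 μg in saline on day 21 under isoflurane. Oral 0.5% methocel vehicle or drug 10 mg/kg started 2 h before challenge, then every 6 h (4 doses). BAL with 4 × 0.3 mL PBS at 24 h; CysLTs and IL-5 by EIA, EPO by peroxidase assay.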

Data set [10] deals with T2, Cytochrome P450 3A4 (Homo sapiens, UniProt P08684). Briefly: Inhibition of CYP3A4 assessed as inhibition rate.
T2 sequence (P08684 whole entry): as the sequence (P08684 whole entry) above
Data set [11] in a line: Volume of distribution at steady state in Sprague-Dawley rat at 2 mg/kg, iv and 10 mg/kg, po. It counts as ADME, organism-based. Conditions: in vivo, read-out: Vdss. A digest of the protocol:
as §1

The nature of data set [12]: Clearance in Sprague-Dawley rat at 2 mg/kg, iv and 10 mg/kg, po. It counts as ADME, organism-based. Conditions: in vivo. The procedure, abridged:
as §1

Data set [13] can be described thus: Volume of distribution in dog at 2 mg/kg, iv and 5 mg/kg, po. The class given is ADME, organism-based, Canis lupus familiaris. Conditions: in vivo.
Data set [14] concerns the target T2, Cytochrome P450 3A4. Put plainly: Inhibition of CYP3A4. It counts as ADME.
Data set [15] concerns Mus musculus. Briefly: Antiasthamatic activity against ovalbumin-induced airway lung inflammation in BALB/c mouse bronchoalveolar lavage model assessed as inhibition of increase om cysteinyl leukotrienes level at 10 mg/kg, po every 6 hrs administered 2 hrs prior to ovalbumin-challenge after 24 hrs. The class given is functional. The procedure, abridged: as §3
The target of a further data set is T3, Cytochrome P450 1A2 (Homo sapiens, UniProt P05177).
T3 sequence (P05177 whole entry): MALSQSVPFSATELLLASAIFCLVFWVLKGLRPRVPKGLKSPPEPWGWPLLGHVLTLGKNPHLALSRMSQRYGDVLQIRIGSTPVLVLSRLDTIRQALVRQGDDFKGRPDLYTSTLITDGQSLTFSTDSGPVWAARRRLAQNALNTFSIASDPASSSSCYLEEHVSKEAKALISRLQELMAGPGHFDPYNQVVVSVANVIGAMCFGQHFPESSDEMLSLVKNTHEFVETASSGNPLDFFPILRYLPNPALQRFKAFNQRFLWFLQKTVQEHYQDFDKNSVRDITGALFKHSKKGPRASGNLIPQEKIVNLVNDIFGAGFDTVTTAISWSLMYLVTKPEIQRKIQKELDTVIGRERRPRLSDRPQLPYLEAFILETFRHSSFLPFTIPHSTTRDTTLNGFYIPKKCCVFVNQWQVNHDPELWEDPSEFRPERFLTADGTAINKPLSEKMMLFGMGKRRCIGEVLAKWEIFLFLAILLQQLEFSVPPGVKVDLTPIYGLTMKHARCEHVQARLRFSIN
Put plainly: Inhibition of CYP1A2. The class given is ADME.

Data set [16] in a line: Bioavailability in dog at 2 mg/kg, iv and 5 mg/kg, po. It counts as ADME, organism-based, Canis lupus familiaris. As to conditions: in vivo.
For another data set, the target named is Cytochrome P450 2C19 (Homo sapiens, UniProt P33261). Put plainly: Inhibition of CYP2C19. It counts as ADME.
Chain of Cytochrome P450 2C19 (P33261 whole entry): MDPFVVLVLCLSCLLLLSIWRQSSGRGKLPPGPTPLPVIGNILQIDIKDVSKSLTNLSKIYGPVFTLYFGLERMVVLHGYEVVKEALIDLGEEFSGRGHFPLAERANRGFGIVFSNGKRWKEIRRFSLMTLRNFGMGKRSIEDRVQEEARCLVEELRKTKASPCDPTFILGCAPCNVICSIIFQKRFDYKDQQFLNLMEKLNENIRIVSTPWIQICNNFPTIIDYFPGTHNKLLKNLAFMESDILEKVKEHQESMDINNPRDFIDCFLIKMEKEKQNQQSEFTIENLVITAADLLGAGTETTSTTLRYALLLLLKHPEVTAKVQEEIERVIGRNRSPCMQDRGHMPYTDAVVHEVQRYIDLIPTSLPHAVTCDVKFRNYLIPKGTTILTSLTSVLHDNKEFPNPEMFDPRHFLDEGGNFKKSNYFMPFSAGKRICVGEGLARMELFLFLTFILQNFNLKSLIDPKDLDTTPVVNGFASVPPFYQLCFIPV
Data set [17] is described as follows: Half life in Sprague-Dawley rat at 2 mg/kg, iv. It counts as ADME, organism-based. Details: dose 2 mg/kg, route intravenous. Conditions: in vivo. The procedure, abridged: as §1
In data set [18] the test system is Mus musculus. Put plainly: Antiasthamatic activity against ovalbumin-induced airway lung inflammation in BALB/c mouse bronchoalveolar lavage model assessed as inhibition of increase in eosinophile peroxidase level at 10 mg/kg, po every 6 hrs administered 2 hrs prior to ovalbumin-challenge after 24 hrs. The class given is functional. A digest of the protocol: as §3

Data set [19] is described as follows: Plasma concentration in BALB/c mouse at 10 mg/kg, po after 6 hrs. It counts as ADME, organism-based. Set-up: dose 10 mg/kg, route oral. A digest of the protocol: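 Female BALB/c mice, separate cohort (n = 6). Single oral dose 10 mg/kg; plasma drug level measured 6 h post-dose.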
Data set [20] in a line: Half life in dog at 2 mg/kg, iv. It counts as ADME, organism-based, Canis lupus familiaris. Set-up: dose 2 mg/kg, route intravenous. As to conditions: in vivo.
Data set [21] concerns Rattus norvegicus. The description is as §2. It counts as ADME, organism-based. As to conditions: in vivo. A digest of the protocol:
as §1

Chain of Cytochrome P450 2D6 (P10635 whole entry): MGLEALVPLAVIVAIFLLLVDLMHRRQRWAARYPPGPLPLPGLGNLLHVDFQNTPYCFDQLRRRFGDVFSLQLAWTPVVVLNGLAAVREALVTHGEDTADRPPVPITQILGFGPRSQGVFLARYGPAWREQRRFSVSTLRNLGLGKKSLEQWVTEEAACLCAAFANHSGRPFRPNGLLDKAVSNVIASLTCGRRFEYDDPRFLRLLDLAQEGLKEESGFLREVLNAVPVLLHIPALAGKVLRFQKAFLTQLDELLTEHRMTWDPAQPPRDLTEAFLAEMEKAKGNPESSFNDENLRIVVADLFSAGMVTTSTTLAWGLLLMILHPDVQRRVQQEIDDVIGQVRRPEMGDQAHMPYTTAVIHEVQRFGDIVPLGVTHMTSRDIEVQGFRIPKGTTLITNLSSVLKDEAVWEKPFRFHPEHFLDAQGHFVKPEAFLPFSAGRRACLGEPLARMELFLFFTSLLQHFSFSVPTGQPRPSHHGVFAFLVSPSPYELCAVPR
Chain of Cytochrome P450 2C9 (P11712 whole entry): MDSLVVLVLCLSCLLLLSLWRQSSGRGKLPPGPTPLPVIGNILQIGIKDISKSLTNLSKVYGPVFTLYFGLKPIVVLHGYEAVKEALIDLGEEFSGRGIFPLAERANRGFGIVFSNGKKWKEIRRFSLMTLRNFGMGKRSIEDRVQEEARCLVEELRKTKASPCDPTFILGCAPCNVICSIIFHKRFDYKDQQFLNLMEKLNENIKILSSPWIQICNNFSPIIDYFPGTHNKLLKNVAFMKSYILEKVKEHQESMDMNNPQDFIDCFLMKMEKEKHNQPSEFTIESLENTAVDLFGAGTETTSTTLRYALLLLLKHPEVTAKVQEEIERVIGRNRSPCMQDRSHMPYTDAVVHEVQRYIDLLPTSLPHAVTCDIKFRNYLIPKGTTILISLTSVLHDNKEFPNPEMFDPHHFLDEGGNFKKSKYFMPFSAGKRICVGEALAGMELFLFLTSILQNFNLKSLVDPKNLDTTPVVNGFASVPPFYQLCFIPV

One may read the CL/F as the apparent clearance, not corrected for the fraction that reaches the circulation. Usually inhibition stands for how much of the control response was suppressed. The low end stands for a response near the control, the high end for a response far below the control. As usually defined, the IC50 is the concentration that inhibits the measured activity by half. As usually defined, the Cmax is the peak of the concentration-time curve. As a reminder, the bioavailability is dose-corrected exposure relative to a reference, in per cent. A lower bioavailability goes with little systemic uptake. Broadly, the AUC is the area under the concentration-time curve, a measure of exposure. Read a low AUC as low exposure. The term half-life denotes the time in which the quantity being followed falls by half. Higher therefore signals slow decline. For `COc1ccc(-c2ccc(Cn3c(CC(C)(C)C(=O)O)c(SC(C)(C)C)c4cc(OCc5ccccn5)ccc43)cc2)nc1`, the CL/F in data set [1] is 2.8 mL/min/kg. For the same compound, on CYP3A4, the inhibition at 10 µM was 61%. The IC50 with Blood was 277 nM; against Cytochrome P450 2D6, more than 10000 nM; in [5], 4.1 nM; in [6] it was 6.8 nM; at Cytochrome P450 2C9 it was more than 10000 nM. The Cmax in data set [2] came out at 21800 ng/mL. In data set [3], this compound had a bioavailability of 100%. In addition, in data set [4], the AUC amounted to 61600 ng·h/mL. For the same compound, the Vdss in the data set on Rattus norvegicus [7] stood at 0.51 L/kg. The half-life in data set [8] was 1.9 h.
For orientation: EC50 means the midpoint of the concentration-response curve. `CCCCC/C=C\C\C=C/C=C/C=C/[C@@H](SC[C@H](N)C(=O)O)[C@@H](O)CCCC(=O)O` [LEUKOTRIEN E4] displayed an EC50 on P2Y purinoceptor 12 of 1.3 nM.
As a reminder, the inhibition in vivo is the share of the control response that was lost under treatment. As for `COc1ccc(-c2ccc(Cn3c(CC(C)(C)C(=O)O)c(SC(C)(C)C)c4cc(OCc5ccccn5)ccc43)cc2)cn1`, the result in the data set with Mus musculus [9] was Active. Further, the IC50 was 349 nM in the data set with Blood; more than 50000 nM against Cytochrome P450 3A4 [14]; more than 30000 nM at Cytochrome P450 2D6; more than 50000 nM against Cytochrome P450 1A2; 0.5 nM in [5]; more than 50000 nM at Cytochrome P450 2C19. Moreover, the IC50 in data set [6] is 4.2 nM; on Cytochrome P450 2C9 it was more than 50000 nM. Further, the TDI on Cytochrome P450 3A4 [10] is 0.015 min⁻¹. Moreover, the Vd in data set [11] is 0.3 L/kg; in data set [13], 0.41 L/kg. This compound displayed a clearance in data set [12] of 5.4 mL/min/kg. In data set [2], this compound returned a Cmax of 9000 ng/mL. The bioavailability stood at 100% in [3] and 64% in data set [16]. For the same compound, the AUC in data set [4] turned out to be 26000 ng·h/mL. The inhibition in vivo at 10 mg/kg with Mus musculus [15] and in the data set on Mus musculus [18] was 60% throughout. The half-life in data set [17] is 2.2 h; in [20], 5.2 h. Further, the concentration at 6 h in data set [19] stood at 406 nM.
For the compound `COc1ccc(-c2ccc(Cn3c(CC(C)(C)C(=O)O)c(SC(C)(C)C)c4cc(OCc5ccccn5)ccc43)cc2)nn1`, the half-inhibitory concentration (IC50) with Blood is 1580 nM; against Cytochrome P450 3A4 [14] it was 15100 nM; at Cytochrome P450 2D6, more than 30000 nM; in data set [5] it was 3.6 nM; in data set [6], 4 nM; against Cytochrome P450 2C9, 26900 nM. The Vd in data set [11] worked out at 0.47 L/kg. Further, the Cmax in [2] was found to be 7900 ng/mL. This compound yielded a F in the data set with Rattus norvegicus [21] of 42%. In [17], this compound showed a half-life of 2.1 h.
